Experimental findings from ChEMBL document CHEMBL1159044, “Antitumor agents 270. Novel substituted 6-phenyl-4H-furo[3,2-c]pyran-4-one derivatives as potent and highly selective anti-breast cancer agents” (Bioorg Med Chem, 2010) are described below.

pEC50: −log10 of the molar value. A value given as a limit tells only on which side of the number the result lay.

Data set [1] deals with ZR-75-1. As to the kind of experiment: Cytotoxicity against human ZR-75-1 after 72 hrs by SRB assay. In kind it is functional. To be noted: ZR-75-1, 72 h, read-out: ED50 (the source's name). Put shortly:
(§1)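 Cells grown in RPMI-1640 with 10% FBS, penicillin, streptomycin and amphotericin B at 37 °C, 5% CO2, then trypsinized and seeded in 96-well plates. Compounds were added from DMSO-diluted stock and incubated 72 h after attachment. Cells were TCA-fixed, stained with 0.4% SRB and read at 515 nm. ED50 is the concentration halving net protein increase, averaged from at least two independent determinations with SEM.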

The test system of data set [2] is SK-BR-3. Nature of the data set: Cytotoxicity against human SK-BR-3 cells after 72 hrs by SRB assay. In kind it is functional. To be noted: SK-BR-3, 72 h, read-out: ED50 (the source's name). Put shortly: as §1
Data set [3] can be described thus: Cytotoxicity against human vincristine-resistant KBVIN after 72 hrs by SRB assay. In kind it is functional. To be noted: read-out: ED50 (the source's name). Put shortly: as §1
Data set [4] deals with SK-BR-3. Nature of the data set: Selectivity ratio of ED50 for human DU145 cell to ED50 for human SK-BR-3 cells. Type of data set: functional.
For data set [5], the system named is ZR-75-1. As to the kind of experiment: Selectivity ratio of ED50 for human ZR-75-1 cell to ED50 for human SK-BR-3 cells. In kind it is functional. Summed up:
(§2)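 Ratio of the ED50 in the stated line to the ED50 in SK-BR-3. Each ED50 came from the 72 h SRB protein-stain assay in RPMI-1640/10% FBS-grown cells, as the concentration halving net protein increase, averaged over at least two independent determinations.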

Data set [6] relates to SK-BR-3. Nature of the data set: Selectivity ratio of ED50 for human vincristine-resistant KBVIN cell to ED50 for human SK-BR-3 cells. In kind it is functional. Put shortly:
as §2

A further data set has as its system A549. As to the kind of experiment: Cytotoxicity against human A549 after 72 hrs by SRB assay. Type of data set: functional. To be noted: A549, 72 h, read-out: ED50 (the source's name). Summed up: as §1
Data set [7] has as its system SK-BR-3. As to the kind of experiment: Selectivity ratio of ED50 for human A549 cell to ED50 for human SK-BR-3 cells. In kind it is functional. Put shortly:
as §2

The subject of another data set is MDA-MB-231. As to the kind of experiment: Cytotoxicity against human MDA-MB-231 after 72 hrs by SRB assay. In kind it is functional. To be noted: MDA-MB-231, 72 h, read-out: ED50 (the source's name). Summed up:
as §1

In the next data set the test system is DU-145. Nature of the data set: Cytotoxicity against human DU145 after 72 hrs by SRB assay. To be noted: DU-145, 72 h, read-out: ED50 (the source's name). Type of data set: functional.
Data set [8] relates to SK-BR-3. Nature of the data set: Selectivity ratio of ED50 for human MDA-MB-231 cell to ED50 for human SK-BR-3 cells. Type of data set: functional. Put shortly:
as §2

For data set [9], the system named is SK-BR-3. Nature of the data set: Selectivity ratio of ED50 for human KB cell to ED50 for human SK-BR-3 cells. In kind it is functional. Put shortly:
as §2

The next data set relates to KB. As to the kind of experiment: Cytotoxicity against human KB after 72 hrs by SRB assay. To be noted: read-out: ED50 (the source's name). In kind it is functional. Put shortly: as §1
The subject of data set [10] is SK-BR-3. As to the kind of experiment: Cytotoxicity against human SK-BR-3 cells after 72 hrs by MTT assay. Type of data set: functional. To be noted: SK-BR-3, 72 h, read-out: ED50 (the source's name). Put shortly: (§3)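 MTT read-out: 5000 cells/well were seeded in 96-well plates in recommended growth medium and incubated overnight. Drug in DMSO was added, with 72 h at 37 °C in 5% CO2. MTT reagent was then added for 2 h, and formazan was read as optical density at 570. Data are mean and SD of replicates from a single experiment.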

Data set [11] in a line: Cytotoxicity against human MCF10A after 72 hrs by MTT assay. In kind it is cell-based, MCF-10A. To be noted: MCF10A cells, read-out: ED50. Summed up:
as §3

Data set [12] in a line: Cytotoxicity against human 184A1 after 72 hrs by MTT assay. To be noted: 184A1 cells, read-out: ED50. In kind it is cell-based. Summed up:
as §3

As to `Cc1cccc2c1ccc1c3occ(C)c3c(=O)oc21`, the pEC50 in the data set with ZR-75-1 [1] is 6.05; with SK-BR-3 [2], 6.02; in data set [3], less than 4.12.

With `Cc1ccc(-c2cc3occ(C)c3c(=O)o2)cc1C`, the pEC50 in the data set on SK-BR-3 [2] was 4.84.

`COc1cc(OC)cc(-c2cc3occ(C)c3c(=S)o2)c1`: the pEC50 with SK-BR-3 [2] was less than 4.18.

Take `Cc1coc2cc(-c3cccc(F)c3)oc(=O)c12`: the pEC50 in the data set on SK-BR-3 [2] is 4.69.

With `Cc1ccc(-c2cc3occ(C)c3c(=O)o2)cc1`, the pEC50 in the data set with SK-BR-3 [2] was less than 4.08.

Turning to `COc1ccc(-c2cc3occ(C)c3c(=O)o2)cc1`, the pEC50 in the data set with SK-BR-3 [2] was less than 4.11.

With `Cc1coc2cc(-c3ccc(O)cc3)oc(=O)c12`, the pEC50 in the data set on SK-BR-3 [2] is 4.44.

`Cc1coc2cc(-c3cc(O)cc(O)c3)oc(=O)c12`: the pEC50 in the data set with SK-BR-3 [2] is 4.42.

As for `COc1cc(-c2cc3occ(C)c3c(=O)o2)cc(OC)c1OC`, the “Ratio ED50” value with SK-BR-3 [4] was found to be 100; in the data set on ZR-75-1 [5], 66; in the data set on SK-BR-3 [6] it was 100; in the data set on SK-BR-3 [7] it was 100; in the data set with SK-BR-3 [8] it was 100; in the data set with SK-BR-3 [9], 100. Besides, the pEC50 with A549 is 4.20; with ZR-75-1 [1], 4.54; with SK-BR-3 [2] it was 6.36; in [3], less than 4.20; in the data set with MDA-MB-231, less than 4.50; in the data set with DU-145 it was less than 4.20.

Regarding `Cc1coc2cc(-c3cccc(O)c3)oc(=O)c12`, the pEC50 is 4.16 with A549; 6.05 in the data set on ZR-75-1 [1]; 5.79 with SK-BR-3 [2]; 4.19 in the data set on KB; 4.22 in data set [3]; less than 4.38 in the data set on MDA-MB-231. The pEC50 in the data set with DU-145 was 4.08.

For `Cc1coc2cc(-c3cccc(O)c3O)oc(=O)c12`, in the data set on SK-BR-3 [2], the pEC50 is 4.47.

Turning to `Cc1coc2cc(-c3ccc(O)c(O)c3)oc(=O)c12`, the pEC50 in the data set with A549 was 4.71; with ZR-75-1 [1] it was 5.92; in the data set on SK-BR-3 [2] it was 6.33; in the data set on KB, 4.69; in data set [3], 4.63; in the data set with MDA-MB-231, 4.64. Also, the pEC50 in the data set on DU-145 was 4.59.

Turning to `Cc1cc(C)cc(-c2cc3occ(C)c3c(=O)o2)c1`, the pEC50 with SK-BR-3 [2] is 4.65.

In the case of `COc1cc(OC)cc(-c2cc3oc(C)c(C)c3c(=O)o2)c1`, the pEC50 in the data set with SK-BR-3 [2] is less than 4.18.

On to `Cc1coc2cc(-c3ccccc3)oc(=O)c12`, for which the pEC50 in the data set with SK-BR-3 [2] was 4.81.

Turning to `Cc1cccc(-c2cc3occ(C)c3c(=O)o2)c1`, the pEC50 in the data set with A549 was 4.27; in the data set with ZR-75-1 [1] it was 5.20; in the data set on SK-BR-3 [2], 5.82; with KB it was 4.36; in data set [3] it was 4.40; with MDA-MB-231 it was less than 4.08. Also, the pEC50 in the data set on DU-145 is 4.61.

Regarding `COc1cccc(-c2cc3occ(C)c3c(=O)o2)c1`, the pEC50 is 4.24 in the data set with A549; 5.26 with ZR-75-1 [1]; 5.59 with SK-BR-3 [2]; 4.15 in data set [3]; less than 4.41 in the data set with MDA-MB-231; less than 4.11 in the data set on DU-145.

As for `COc1cc(OC)cc(-c2cc3occ(C)c3c(=O)o2)c1`, the “Ratio ED50” value in the data set on SK-BR-3 [4], with ZR-75-1 [5], with SK-BR-3 [6], in the data set with SK-BR-3 [7], with SK-BR-3 [8] and with SK-BR-3 [9] was 100 in each case. Further, the pEC50 is less than 4.16 in the data set on A549; 4.51 with ZR-75-1 [1]; 6.55 in the data set on SK-BR-3 [2]; 6.00 with SK-BR-3 [10]; less than 4.16 in data set [3]; less than 4.16 in the data set on MDA-MB-231. Further, the pEC50 with DU-145 was 4.18. Besides, the CC50 at 72 h is more than 35 µM in data set [11] and 16.8 µM in [12].

Turning to `COc1cccc(-c2cc3occ(C)c3c(=O)o2)c1OC`, the pEC50 in the data set with SK-BR-3 [2] was 4.19.

Take `Cc1coc2cc(-c3ccc(F)cc3)oc(=O)c12`: the pEC50 with SK-BR-3 [2] is 4.72.

In the case of `CCc1coc2cc(-c3cc(OC)cc(OC)c3)oc(=O)c12`, in the data set with SK-BR-3 [2], the pEC50 is 4.26.

Regarding `CCOc1cccc(-c2cc3occ(C)c3c(=O)o2)c1`, the pEC50 was 4.24 with A549; 5.66 in the data set on ZR-75-1 [1]; 6.17 in the data set on SK-BR-3 [2]; 4.19 in the data set with KB; less than 4.13 in data set [3]; less than 4.43 with MDA-MB-231. Also, the pEC50 with DU-145 is 4.13.

For the compound `COc1ccc(-c2cc3occ(C)c3c(=O)o2)cc1OC`, the pEC50 with SK-BR-3 [2] is less than 4.16.
